APJ ag = APJ receptor agonism; P35414; CHO-K1 APJ PathHunter beta-arrestin, luminescence; 0% DMSO wells, 100% apelin; activation, % at 20 µM; 0.11% of 330,000 active;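 active means activation more than six SD over the plate average, tested at 20 µM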;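 further: 0% = DMSO alone and 100% = apelin-13 at 10 nM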
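Assay system: engineered CHO-K1 APJ arrestin reporter cells; Amount: 1000 CHO-K1 reporter cells seeded per well; Dosing: one dose, 20 µM compound, 1% DMSO; Times: compound stimulation 90 min at 25 °C, detection 60 min; Measured by: luminescent beta-gal fragment complementation, chemiluminescent substrate; Read-out: APJ–arrestin association signal; Controls: DMSO vs Apelin-13 10 nM.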
CXCR6 block = blocks human CXCR6 beta-arrestin recruitment | 0.36% of 360,000 active | AID 602244 | inhibition, % at 20 µM | O00574 | CHO-K1 PathHunter CXCR6 beta-arrestin, luminescence; in the data active means inhibition above about 34%, passing the limit was not always enough;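 further: antagonist mode with CXCL16 agonist at 10 nM final; 0% = 10 nM CXCL16 with DMSO and 100% = unstimulated wells without agonist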
CCR6 antag = blocks CCL20-driven beta-arrestin recruitment at human CCR6; inhibition, % at 20 µM; 0.49% of 340,000 active; CHO-K1 CCR6 PathHunter beta-arrestin, luminescence, CCL20-stimulated;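 active means compounds whose inhibition of the agonist-driven luminescence signal at 20 µM reaches about 50%, limit read from the data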;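 further: cells stimulated with CCL20 at 14 nM final; plate controls were DMSO with CCL20 for no effect and DMSO without agonist for full effect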
EBI2 block = blocks human EBI2 receptor beta-arrestin signaling. P32249. EBI2 beta-arrestin recruitment, luminescence, 7a,25-OHC stimulated. inhibition, % at 5 µM. 0.81% of 360,000 active. AID 651636; in the data active means inhibition above about 38%;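 further: enzyme fragment complementation signal reports receptor beta-arrestin coupling in cells; 0% = agonist plus DMSO wells and 100% = wells without agonist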
APJ antagonist = antagonists of human APJ apelin receptor; P35414; CHO-K1 APJ beta-arrestin complementation, luminescence; inhibition, % at 20 µM; 0.32% of 330,000 active;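 active means inhibition above about 40% at 20 µM, limit read from the data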;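 further: cells challenged with 10 nM apelin-13 agonist together with compound; plate controls were apelin-13 plus DMSO wells for no effect and DMSO wells lacking apelin-13 for full effect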
HTR2A ag = activates the mouse 5-HT2A serotonin receptor; activation, % at 7.6 µM; AID 624169; CHO-K1 mHTR2A beta-arrestin complementation, luminescence; percent of 30 µM serotonin response; 0.66% of 360,000 active;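 active means activation above a run cutoff, the mean activation of all tested compounds plus 3 SD, cut at about 14% in these data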;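 further: 0% = plate median of compound wells and 100% = 30 µM serotonin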
Target sequence (P35363 whole entry, looked up): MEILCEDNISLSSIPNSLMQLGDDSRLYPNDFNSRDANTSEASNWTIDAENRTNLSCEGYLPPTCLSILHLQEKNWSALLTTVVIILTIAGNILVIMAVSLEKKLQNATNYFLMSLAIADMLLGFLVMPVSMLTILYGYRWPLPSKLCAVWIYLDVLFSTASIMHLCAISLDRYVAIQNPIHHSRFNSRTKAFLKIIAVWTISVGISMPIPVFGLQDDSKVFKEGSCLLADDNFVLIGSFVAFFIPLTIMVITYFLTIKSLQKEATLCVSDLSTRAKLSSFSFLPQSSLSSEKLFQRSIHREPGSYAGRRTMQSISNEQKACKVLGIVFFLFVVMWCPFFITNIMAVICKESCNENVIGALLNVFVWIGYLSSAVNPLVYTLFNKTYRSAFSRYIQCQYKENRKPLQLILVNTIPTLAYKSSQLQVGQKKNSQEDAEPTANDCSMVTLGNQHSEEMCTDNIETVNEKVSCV
The depositor's hits bear a star; ! = repeats disagree. An excerpt weighted towards active compounds, which were near 2.1% of everything screened.

`COCCOc1ccc(C(F)(F)F)cc1NC(=O)COC(=O)C12CC3CC(CC(O)(C3)C1)C2` gave APJ ag -5, CXCR6 block 0, CCR6 antag 16, EBI2 block -3, APJ antagonist 6 and HTR2A ag 4.
Screening O=C(NCCc1ccccc1Cl)c1cc(COc2ccc(F)cc2F)on1 returned APJ ag 5, CXCR6 block -12, CCR6 antag -3, EBI2 block 57*, APJ antagonist -7 and HTR2A ag -3.
`CC(C)(C)C(=O)NC(=S)NNC(=O)C(c1ccccc1)c1ccccc1` gave APJ ag -5, CXCR6 block 72*, CCR6 antag 79*, EBI2 block -1, APJ antagonist 23 and HTR2A ag -34.
Screening COc1ccccc1N1CCN(Cc2ccc(OC)c(OC)c2OC)CC1 returned APJ ag -5, CXCR6 block -1, CCR6 antag 6, EBI2 block -3, APJ antagonist 1 and HTR2A ag -5.
Cc1[nH]c2ccccc2c1C1=CC(=O)C=CC1=O was read as CXCR6 block 70*, EBI2 block -14 and HTR2A ag -11.
`C=CCOc1ccccc1C(=O)/C=C1/C(=O)Nc2ccccc21` gave APJ ag 3, CXCR6 block 12, CCR6 antag 45, EBI2 block 53*, APJ antagonist 18 and HTR2A ag 6.
For CCC(O)(CC)C(=O)N/N=C/c1cc(Br)cc(Br)c1O the results were APJ ag -8, CXCR6 block 14, CCR6 antag 23, EBI2 block 64*, APJ antagonist 8 and HTR2A ag -24.
`O=C(CSc1ccc(Cl)cc1)Nc1ccccc1` gave CXCR6 block -4, EBI2 block -1 and HTR2A ag 1.
For Cc1cccc(NS(=O)(=O)c2ccc(NC(=O)CN(c3cc([N+](=O)[O-])ccc3C)S(C)(=O)=O)cc2)c1 the results were APJ ag 1, CXCR6 block -2, CCR6 antag 3, EBI2 block 86*, APJ antagonist 0 and HTR2A ag -2.
CN1CCN(C(=O)c2cc(=O)c3cc(Cl)ccc3o2)CC1 was read as APJ ag -3, CXCR6 block 5, CCR6 antag 2, EBI2 block 38, APJ antagonist 9 and HTR2A ag 2.
`O=C(NC(=S)Nc1ccccc1)c1cc(-c2ccccc2)nc2ccccc12` gave APJ ag -6, CXCR6 block 29, CCR6 antag 55*, EBI2 block 5, APJ antagonist 35 and HTR2A ag -12.
`O=C(C(=O)N1CCN(C/C=C/c2ccccc2)CC1)c1ccccc1` gave EBI2 block 9 and HTR2A ag 1.
COc1ccc(CCN2CC(C(=O)NCC(=O)Nc3ccc(F)c(F)c3)CC2=O)cc1OC (stereo not drawn) was read as APJ ag -2, CXCR6 block 4, CCR6 antag 11, EBI2 block -3, APJ antagonist -2 and HTR2A ag -1.
Screening Oc1c(C(Nc2ccccn2)c2cccnc2)cc(Cl)c2cccnc12 (stereo not drawn) returned APJ ag 0, CXCR6 block 2, CCR6 antag -10, EBI2 block 50*, APJ antagonist 24 and HTR2A ag -31.
For COc1ccc(NC(=S)NC(NC(=O)c2ccccc2Cl)C(Cl)(Cl)Cl)c([N+](=O)[O-])c1 (stereo not drawn) the results were APJ ag 0, CXCR6 block 34, CCR6 antag 56*, EBI2 block 10, APJ antagonist 22 and HTR2A ag -2.
CCCCNC(=S)NNC(=O)c1cc(-c2cccnc2)nc2ccccc12 was read as APJ ag -9, CXCR6 block 22, CCR6 antag 54*, EBI2 block 1, APJ antagonist 0 and HTR2A ag -10.
CC(C)SC1=NC(C)(C)C=C(/C=C/c2c(Cl)cccc2Cl)N1 was read as APJ ag -1, CXCR6 block 9, CCR6 antag 52*, EBI2 block 0, APJ antagonist 11 and HTR2A ag -4.
For CN1N=C2c3ccccc3CCC2C1c1ccc(Cl)cc1 (stereo not drawn) the results were APJ ag -2, CXCR6 block -16, CCR6 antag 10, EBI2 block 1, APJ antagonist 12 and HTR2A ag -5.
O=C(CSc1cccc(C(F)(F)F)c1)N1CCN(S(=O)(=O)c2ccccc2)CC1 was read as APJ ag 0, CXCR6 block 0, CCR6 antag 7, EBI2 block 16, APJ antagonist 26 and HTR2A ag -9.
O=C(O)c1cc(O)c2c(c1)[C@@H]([C@H]1c3cc(C(=O)O)cc(O)c3C(=O)c3c(O[C@@H]4O[C@H](CO)[C@@H](O)[C@H](O)[C@H]4O)cccc31)c1cccc(OC3O[C@H](CO)[C@@H](O)[C@H](O)[C@H]3O)c1C2=O (stereo partly drawn) was read as APJ ag 4, CXCR6 block -10, CCR6 antag 79*, EBI2 block -15, APJ antagonist 22 and HTR2A ag -2.
`CCC(=O)N1N=C(c2ccc(NS(=O)(=O)c3ccccc3)cc2)CC1c1ccco1` (stereo not drawn) gave APJ ag -5, CXCR6 block 8, CCR6 antag 9, EBI2 block -7, APJ antagonist -4 and HTR2A ag 1.
O=C(NCCC(=O)N1CCN(c2ccc(F)cc2)CC1)c1ccco1 was read as APJ ag 3, CXCR6 block -5, CCR6 antag 3, EBI2 block 4, APJ antagonist 14 and HTR2A ag -5.
For COc1ccc(S(=O)(=O)N2CCNC(=O)CC2)cc1 the results were APJ ag 2, CXCR6 block 0, CCR6 antag 12, EBI2 block 11, APJ antagonist -6 and HTR2A ag 1.
COc1cc(N=Nc2ccc3ccccc3c2)ccc1O was read as APJ ag -6, CXCR6 block 33, CCR6 antag 51*, EBI2 block 20, APJ antagonist 22 and HTR2A ag -8.
`Cc1cc(N(CCO)CCO)ccc1N=Nc1cc(F)ccc1F` gave APJ ag -9, CXCR6 block 30, CCR6 antag 44, EBI2 block 15, APJ antagonist 61* and HTR2A ag -4.
Screening CCCCCCCCSC1=CC(=O)C(OC)=C(OC)C1=O returned CXCR6 block 39*, EBI2 block -20 and HTR2A ag 1.
Screening COc1ccc2nc(N3CCN(C(=O)c4ccc5ncsc5c4)CC3)sc2c1 returned APJ ag 4, CXCR6 block 4, CCR6 antag 1, EBI2 block 20, APJ antagonist -2 and HTR2A ag -1.
CC(C)NC(=O)C1(C)CCN1C(=O)c1cccc(Cl)c1 (stereo not drawn) was read as CXCR6 block -1, EBI2 block 1 and HTR2A ag -5.
O=[N+]([O-])c1ccc(N=Nc2c(Cl)cc(O)cc2Cl)cc1 was read as CXCR6 block 44*, CCR6 antag 74*, EBI2 block 5 and HTR2A ag 8.
